# Laboratory results as given in ChEMBL document CHEMBL1123778, “Synthesis and 5-lipoxygenase inhibitory activity of 5-hydroperoxy-6,8,11,14-eicosatetraenoic acid analogues” (J Med Chem, 1987).
# Target: T1, Polyunsaturated fatty acid 5-lipoxygenase (Rattus norvegicus) (UniProt P12527)
# T1 sequence (whole entry): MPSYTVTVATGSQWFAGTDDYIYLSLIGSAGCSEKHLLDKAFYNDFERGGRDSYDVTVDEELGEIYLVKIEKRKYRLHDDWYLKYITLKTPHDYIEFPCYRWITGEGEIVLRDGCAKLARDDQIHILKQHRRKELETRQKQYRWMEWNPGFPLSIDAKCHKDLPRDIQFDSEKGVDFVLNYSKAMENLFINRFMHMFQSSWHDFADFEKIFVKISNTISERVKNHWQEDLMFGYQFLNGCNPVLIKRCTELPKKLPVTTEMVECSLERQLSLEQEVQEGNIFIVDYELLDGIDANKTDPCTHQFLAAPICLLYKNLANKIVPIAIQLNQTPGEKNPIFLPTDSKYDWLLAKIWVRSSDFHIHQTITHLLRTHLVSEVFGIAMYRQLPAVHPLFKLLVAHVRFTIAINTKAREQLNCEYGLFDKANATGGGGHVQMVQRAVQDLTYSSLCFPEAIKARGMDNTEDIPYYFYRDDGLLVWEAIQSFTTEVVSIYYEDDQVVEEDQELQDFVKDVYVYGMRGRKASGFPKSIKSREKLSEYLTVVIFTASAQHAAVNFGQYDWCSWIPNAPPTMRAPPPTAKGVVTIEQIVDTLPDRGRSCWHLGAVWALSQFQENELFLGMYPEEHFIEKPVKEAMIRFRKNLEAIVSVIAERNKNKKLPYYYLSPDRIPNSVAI
# Assay: In vitro inhibitory activity against 5-Lipoxygenase from rat basophilic leukemia cells at 30 uM concentration
# Outline: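 20000g supernatant of homogenized RBL-1 cells (7.5×10^6 cell equivalents/mL) preincubated 20 min at 37 °C with inhibitor or vehicle (2% Me₂SO) in pH 6.8 BES/PIPES buffer with EDTA, NaCl, 0.7 mM CaCl₂. Reaction started with 66 μM [¹⁴C]arachidonic acid. [¹⁴C]-5-HETE counted by liquid scintillation, corrected for [³H]-5-HETE recovery. Inhibition = % reduction vs control.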
row,inhibition [%],SMILES
1,27,CCCCC/C=C\C/C=C\C/C=C\C=C\C1CCCC(=O)C1 (centres undefined)

# Target: T2, Polyunsaturated fatty acid 5-lipoxygenase (Rattus norvegicus, UniProt P12527)
# T2 sequence (P12527 whole entry): T1 sequence (whole entry)
# Assay: In vitro inhibitory activity against 5-lipoxygenase from rat basophilic leukemia cells.
row,IC50 [µM],SMILES
1,59,CCCCC/C=C\C/C=C\C/C=C\C=C\C1CC(=O)CC(CC(=O)O)C1 (centres undefined)
2,97,CCCCC/C=C\C/C=C\C/C=C\C=C\C(CCCO)CCCC(=O)O (centres undefined)
3,0.19,CCCCC/C=C\C/C=C\C/C=C\C=C\C(CCCC(=O)O)CC(=O)NO (centres undefined)
4,2.8,CCCCC/C=C\C/C=C\C/C=C\C=C\C(CCCC(=O)O)CCC(=O)NO (centres undefined)
5,21,CCCCC/C=C\C/C=C\C/C=C\C=C\C(CCCC(=O)O)NO (centres undefined)
6,25,CCCCC/C=C\C/C=C\C/C=C\C=C\C(CCS)CCCC(=O)O (centres undefined)
7,36,CCCCC/C=C\C/C=C\C/C=C\C=C\C(CCCS)CCCC(=O)O (centres undefined)
8,7.6,CCCCC/C=C\C/C=C\C/C=C\C=C\C(S)CCCC(=O)O (centres undefined)
9,29,CCCCC/C=C\C/C=C\C/C=C\C=C\C(CO)CCCC(=O)O (centres undefined)
10,1.4,CCCCC/C=C\C/C=C\C/C=C\C=C\C(CCCC(=O)O)C(=O)NO (centres undefined)
11,11,CCCCC/C=C\C/C=C\C\C=C/C=C/C(CCCC(=O)O)=N/O
12,25,CCCCC/C=C\C/C=C\C/C=C\C=C\C(N)CCCC(=O)O (centres undefined)
13,7,CCCCC/C=C\C/C=C\C\C=C/C=C/C(CCCC(=O)O)=N/NC(N)=O
14,7.9,CCCCC/C=C\C/C=C\C\C=C/C=C/C(CCCC(=O)O)=N/N=C(/N)S
15,68,CCCCC/C=C\C/C=C\C/C=C\C=C\C(CCCC(=O)O)OC(C)=O (centres undefined)
16,18,CCCCC/C=C\C/C=C\C/C=C\C=C\C(=O)CCCC(=O)O [5-OXO-ETE]
17,96,CCCCC/C=C\C/C=C\C/C=C\C=C\C(CCCC(=O)O)CC(=O)O (centres undefined)
18,2.1,CCCCC/C=C\C/C=C\C/C=C\C=C\C(O)CCCC(=O)NO (centres undefined)
19,11,CCCCC/C=C\C/C=C\C/C=C\C=C\C(CS)CCCC(=O)O (centres undefined)
20,22,CCCCC/C=C\C/C=C\C/C=C\C=C\C(CCO)CCCC(=O)O (centres undefined)
21,27,CCCCC/C=C\C/C=C\C/C=C\C=C\C1CCCC(=O)O1 (centres undefined)
22,10,CCCCC/C=C\C/C=C\C/C=C\C=C\C1CCCC(=O)N1 (centres undefined)

row,SMILES,IC50 [µM]
1,CCCCC/C=C\C/C=C\C/C=C\C/C=C\CCCC(=O)NO,2.2
